Experimental findings from ChEMBL document CHEMBL1921766, “Orally active zwitterionic factor Xa inhibitors with long duration of action” (Bioorg Med Chem Lett, 2011) are described below.

Data set [1] can be described thus: Solubility of the compound in Japanese pharmacopoeia first fluid at pH 1.2 at 10 mM after 12 hrs. In kind it is physicochemical. Summed up:
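Solubility measured in Japanese Pharmacopoeia First Fluid, pH 1.2.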

Data set [2] is described as follows: Solubility of the compound in Japanese pharmacopoeia second fluid at pH 6.8 at 10 mM after 12 hrs. In kind it is physicochemical. Summed up:
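Solubility measured in Japanese Pharmacopoeia Second Fluid, pH 6.8.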

A short description of data set [3]: Metabolic stability in human liver microsomes at 1 uM after 20 to 30 mins by LC/MS/MS analysis in presence of NADPH. The class given is ADME, Microsome. The conditions noted are these: read-out: Stability. In outline:
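Metabolic stability read as percent remaining after incubation with human liver microsomes in vitro.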
A general note: Microsomes from liver hold many membrane-bound enzymes, among them those of drug oxidation.

A short description of data set [4]: 1-Octanol-phosphate buffered saline distribution coefficient, log D of the compound at pH 7.4 after 30 mins by shake flask method. The class given is physicochemical. In outline:
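Log D measured as the partition between 1-octanol and phosphate buffered saline, pH 7.4.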

Data set [5] in a line: Bioavailability in monkey at 1 mg/kg, iv after 24 hrs by LC-MS/MS analysis. The class given is ADME, organism-based, Macaca mulatta. To be noted: rhesus monkey, in vivo.
Data set [6] is described as follows: AUC in monkey serum at 1 mg/kg, po by LC-MS/MS analysis. The conditions noted are these: rhesus monkey. The class given is ADME, organism-based, Macaca mulatta. The arrangement: dose 1 mg/kg, route oral. Summed up:
(§1)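 Oral dosing of fasting monkeys (two animals) at 1.0 mg/kg, given as HCl salts. Plasma was sampled at 0.5, 1, 2, 4, 8 and 24 h for ex vivo anti-fXa inhibition (%) and for drug concentration. AUC, Cmax, C24 h and the Cmax/C24 h ratio were taken from the plasma concentrations.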

A short description of data set [7]: Cmax in monkey serum at 1 mg/kg, po by LC-MS/MS analysis. In kind it is ADME, organism-based, Macaca mulatta. Set-up: dose 1 mg/kg, route oral. The conditions noted are these: rhesus monkey. Summed up: as §1
A short description of data set [8]: Drug level in monkey serum at 1 mg/kg, po at 24 hrs by LC-MS/MS analysis. The class given is ADME, organism-based, Macaca mulatta. The arrangement: dose 1 mg/kg, route oral. The conditions noted are these: rhesus monkey, read-out: Drug uptake. In outline:
as §1

≈ marks a conversion by molar mass, not a printed value.

Consider `CC(C)N1CCc2nc(C(=O)Nc3cc(C(=O)O)cc(Cl)c3CCC(=O)Nc3ccc(Cl)cc3)sc2C1`, for which the solubility (commonly the concentration that dissolves in the medium under given conditions) at 12 h, 10000 µM in data set [1] came to 450 µg/mL (≈ 801 µM); in data set [2], 160 µg/mL (≈ 285 µM). Besides, the remaining at 1 µM in data set [3] is 93%. Moreover, the logD (as a rule, lipophilicity at a set pH, counting ionised and neutral species) at 0.5 h in data set [4] worked out at 1.61. Also, in data set [5], the bioavailability – broadly, dose-corrected exposure relative to a reference, in per cent – was 52%.
As for `CCOc1cc(C(=O)O)cc(NC(=O)c2nc3c(s2)CN(C(C)C)CC3)c1CCC(=O)Nc1ccc(Cl)cc1`, the solubility at 12 h, 10000 µM in data set [1] came out at 370 µg/mL (≈ 648 µM); in data set [2] it was 3 µg/mL (≈ 5.25 µM). Moreover, the remaining at 1 µM in data set [3] came to 93%. In addition, in data set [4], the logD at 0.5 h was 1.62.
As for `CN1CCc2nc(C(=O)Nc3cc(C(=O)O)ccc3CCC(=O)Nc3ccc(Cl)cc3)sc2C1`, the solubility at 12 h, 10000 µM in data set [1] is 430 µg/mL (≈ 862 µM); in data set [2] it was 24 µg/mL (≈ 48.1 µM). Moreover, the remaining at 1 µM in data set [3] was determined as 95%. Also, in data set [4], the logD at 0.5 h was 0.27.
On to `O=C(O)c1ccc(CNC(=O)c2ccc(Cl)s2)c(NC(=O)c2nc3c(s2)COCC3)c1`, for which the solubility at 12 h, 10000 µM in data set [1] came out at 2 µg/mL (≈ 4.18 µM); in data set [2], 950 µg/mL (≈ 1990 µM). Moreover, the remaining at 1 µM in data set [3] came to 82%. For the same compound, the logD at 0.5 h in data set [4] amounted to 0.02.
As to `CN1CCc2nc(C(=O)Nc3cc(C(=O)O)ccc3CNC(=O)c3ccc(Cl)s3)sc2C1.Cl`, in data set [6], the area under the curve (AUC) (usually the area under the concentration-time curve, a measure of exposure) amounted to 247 ng·h/mL. In data set [7], the highest level (Cmax) was 25.8 ng/mL. The concentration at 24 h in data set [8] was determined as 4 ng/mL.
For the compound `CC(C)N1CCc2nc(C(=O)Nc3cc(C(=O)O)ccc3CCC(=O)Nc3ccc(F)cc3)sc2C1`, the solubility at 12 h, 10000 µM was 980 µg/mL (≈ 1920 µM) in data set [1] and 140 µg/mL (≈ 274 µM) in data set [2]. Further, the remaining at 1 µM in data set [3] turned out to be 94%. Further, in data set [4], the pH-dependent lipophilicity (logD) at 0.5 h was 0.27.
With `CC(C)N1CCc2nc(C(=O)Nc3cc(C(=O)O)ccc3CCC(=O)Nc3ccc(Cl)cc3)sc2C1`, the solubility at 12 h, 10000 µM was 490 µg/mL (≈ 930 µM) in data set [1] and 720 µg/mL (≈ 1370 µM) in data set [2]. The remaining at 1 µM in data set [3] amounted to 100%. Besides, the logD at 0.5 h in data set [4] came out at 0.82. For the same compound, in data set [5], the bioavailability came out at 67%.
For the compound `CC(C)N1CCc2nc(C(=O)Nc3cc(C(=O)O)ccc3CNC(=O)c3ccc(Cl)s3)sc2C1.Cl`, in data set [6], the AUC came out at 605 ng·h/mL. Further, the peak level in data set [7] (Cmax) was 67.1 ng/mL. The concentration at 24 h in data set [8] came to 7.1 ng/mL.
As for `CC(C)Oc1cc(C(=O)O)cc(NC(=O)c2nc3c(s2)CN(C(C)C)CC3)c1CCC(=O)Nc1ccc(Cl)cc1`, the solubility at 12 h, 10000 µM in data set [1] worked out at 320 µg/mL (≈ 547 µM); in data set [2], 130 µg/mL (≈ 222 µM). Moreover, in data set [3], the remaining at 1 µM worked out at 86%. Moreover, the logD at 0.5 h in data set [4] turned out to be 1.91.
For `O=C(O)c1ccc(CNC(=O)c2ccc(Cl)s2)c(NC(=O)c2nc3c(s2)CN(C(CF)CF)CC3)c1`, in that order: 120 µg/mL (≈ 216 µM), 870 µg/mL (≈ 1570 µM), 100% and 0.44.
For `CCN1CCc2nc(C(=O)Nc3cc(C(=O)O)ccc3CNC(=O)c3ccc(Cl)s3)sc2C1`, in that order: 230 µg/mL (≈ 455 µM), 1000 µg/mL (≈ 1980 µM), 97% and 0.14.
The compound `CC(C)N1CCc2nc(C(=O)Nc3cc(C(=O)O)cc(F)c3CCC(=O)Nc3ccc(Cl)cc3)sc2C1.Cl` displayed an AUC in data set [6] of 448 ng·h/mL. The concentration in data set [7] peaked (Cmax) at 32 ng/mL. Also, the concentration at 24 h in data set [8] was found to be 6.1 ng/mL.
For `CC(C)N1CCc2nc(C(=O)Nc3cc(C(=O)O)cc(Cl)c3CCC(=O)Nc3ccc(Cl)cc3)sc2C1.Cl`, in that order: 724 ng·h/mL, 67 ng/mL and 17 ng/mL.
Consider `CC(C)N1CCc2nc(C(=O)Nc3c(CCC(=O)Nc4ccc(Cl)cc4)cccc3C(=O)O)sc2C1`, for which the solubility at 12 h, 10000 µM came out at 1000 µg/mL (≈ 1900 µM) in data set [1] and 830 µg/mL (≈ 1570 µM) in data set [2]. Also, in data set [3], the remaining at 1 µM is 100%. In data set [4], this compound returned a logD at 0.5 h of 0.66.
The like results for `CC(C)N1CCc2nc(C(=O)Nc3cc(C(=O)O)cc(C(F)(F)F)c3CCC(=O)Nc3ccc(Cl)cc3)sc2C1` were, in that order, 700 µg/mL (≈ 1180 µM), 310 µg/mL (≈ 521 µM), 77% and 1.64.
The like results for `COc1cc(C(=O)O)cc(NC(=O)c2nc3c(s2)CN(C(C)C)CC3)c1CCC(=O)Nc1ccc(Cl)cc1` were, in that order, 810 µg/mL (≈ 1450 µM), 39 µg/mL (≈ 70 µM), 87% and 1.15.
Consider `COCC(C)N1CCc2nc(C(=O)Nc3cc(C(=O)O)ccc3CNC(=O)c3ccc(Cl)s3)sc2C1` (configuration not stated), for which the solubility at 12 h, 10000 µM in data set [1] was found to be 610 µg/mL (≈ 1110 µM); in data set [2], 1000 µg/mL (≈ 1820 µM). Moreover, the remaining at 1 µM in data set [3] was found to be 100%. In data set [4], the logD at 0.5 h stood at 0.41.
Compound `CC(C)N1CCc2nc(C(=O)Nc3cc(C(=O)O)ccc3CCC(=O)Nc3ccc(Cl)cc3)sc2C1.Cl` had an AUC in data set [6] of 1370 ng·h/mL. Moreover, the concentration in data set [7] peaked (Cmax) at 87 ng/mL. Also, the concentration at 24 h in data set [8] was 26 ng/mL.
For `CC(C)N1CCc2nc(C(=O)Nc3cc(C(=O)O)ccc3CCC(=O)Nc3ccc(Cl)cn3)sc2C1.Cl`, in that order: 785 ng·h/mL, 98 ng/mL and 9.5 ng/mL.
As to `CN1CCc2nc(C(=O)Nc3cc(C(=O)O)ccc3CNC(=O)c3ccc(Cl)s3)sc2C1`, the solubility at 12 h, 10000 µM in data set [1] is 55 µg/mL (≈ 112 µM); in data set [2], over 850 µg/mL. Further, in data set [3], the remaining at 1 µM was determined as 71%. The same compound had a logD at 0.5 h in data set [4] of -0.29.
For `CC(C)N1CCc2nc(C(=O)Nc3cc(C(=O)O)ccc3CCC(=O)Nc3ccc(Br)cc3)sc2C1`, in that order: 65 µg/mL (≈ 114 µM), 520 µg/mL (≈ 910 µM), 88% and 1.08.
On to `CN1CCc2nc(C(=O)Nc3c(CNC(=O)c4ccc(Cl)s4)cccc3C(N)=O)sc2C1.Cl`, for which the AUC in data set [6] is 285 ng·h/mL. For the same compound, the Cmax (in general, the highest concentration seen after dosing) in data set [7] amounted to 109 ng/mL.
The compound `CN1CCc2nc(C(=O)Nc3ccccc3CNC(=O)c3ccc(Cl)s3)sc2C1.Cl` displayed an AUC in data set [6] of 346 ng·h/mL. This compound had a peak concentration (Cmax) in data set [7] of 95.9 ng/mL. Besides, the concentration at 24 h in data set [8] stood at 0.6 ng/mL.
Regarding `CC(C)N1CCc2nc(C(=O)Nc3cc(C(=O)O)ccc3CCC(=O)Nc3ccc(Cl)cn3)sc2C1`, the solubility at 12 h, 10000 µM is 810 µg/mL (≈ 1530 µM) in data set [1] and 86 µg/mL (≈ 163 µM) in data set [2]. Moreover, in data set [3], the remaining at 1 µM came out at 100%. This compound also came in with a logD at 0.5 h in data set [4] of 0.23.
Take `CC(C)N1CCc2nc(C(=O)Nc3c(CNC(=O)c4ccc(Cl)s4)cccc3C(=O)O)sc2C1.Cl`: in data set [6], the AUC is 221 ng·h/mL. The compound further yielded a Cmax in data set [7] of 50.5 ng/mL. The concentration at 24 h in data set [8] was 2 ng/mL.
`CC(C)N1CCc2nc(C(=O)Nc3cc(C(=O)O)ccc3CNC(=O)c3ccc(Cl)s3)sc2C1`: the values for the solubility at 12 h, 10000 µM in data set [1] and in data set [2] were 49 µg/mL (≈ 94.4 µM) and 41 µg/mL (≈ 79 µM), respectively. Moreover, the remaining at 1 µM in data set [3] amounted to 96%. Besides, in data set [4], the logD at 0.5 h was 0.57. The compound further had a bioavailability in data set [5] of 51%.
